According to ChEMBL document CHEMBL2396611, “Synthesis and mechanism of hypoglycemic activity of benzothiazole derivatives” (J Med Chem, 2013):
Values belong to the compound of their own block, whether it stands above or below them. Active and inactive are the calls of the source. The calls are words filed in the database; no cut-off is given here.

Experiments:
L6 [1] = test: Activation of AMPKalpha in rat L6 cells assessed as phosphorylation at Thr172 at 100 uM up to 5 hrs by Western blot analysis; type: cell-based
Method in brief: (§1)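 L6 myotubes exposed for the indicated times to test compound (100 μM in the first series; 50–150 μM in the second) or 4 mM AICAR. Whole-cell lysates immunoblotted for pThr172-AMPKα, AMPKα and α-tubulin; band densities from three independent experiments vs respective controls.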

[2] = target: 5'-AMP-activated protein kinase catalytic subunit alpha-2 (Rattus norvegicus) (UniProt Q09137); test: (§2) Activation of AMPK in rat L6 cells assessed as increase of [3H]dGlc uptake after 5 hrs; type: cell-based
Method in brief: (§3)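 Fully differentiated L6 myotubes preincubated 24 h in αMEM with 2% FCS and 23.0 mmol/L D-glucose, then 4 h serum-free with 0.5% BSA. Compound or DMSO vehicle given for the indicated times or concentrations. Uptake read after 5 min at room temperature in PBS pH 7.4 with 0.1 mmol/L dGlc and 1.3 μCi/mL [3H]dGlc, by scintillation of SDS lysates. Zero-time basal rate set as 100%; n=6.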

[3] = target: 5'-AMP-activated protein kinase catalytic subunit alpha-2 (Rattus norvegicus) (UniProt Q09137); test: Activation of AMPK in rat L6 cells assessed as increase of [3H]dGlc uptake at 10 to 200 uM; type: cell-based; details: TDE = time-dependent effect; method in brief: as §3
L6 [4] = test: Effect on […] level in rat L6 cells at 3.5 mmol/L after 20 mins in presence of HCGM (reference value: 23 mmol/L); type: ADME, cell-based; details: l6, 20 min, 3500 µM
Method in brief: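 Fully differentiated L6 myotubes preconditioned in medium with 23.0 mmol/L D-glucose, then exposed 20 min. Cells washed in cold 0.15 M Tris-HCl pH 7.75, extracted with ice-cold 0.5% TCA, diluted in Tris-HCl and spun 12,000 rpm, 30 min, 4 °C. Supernatant ATP measured by colorimetric kit, expressed per mg protein. Mean ± SEM; two-tailed t test against untreated 23.0 mmol/L glucose cells.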

[5] = target: 5'-AMP-activated protein kinase catalytic subunit alpha-2 (Rattus norvegicus) (UniProt Q09137); test: Activation of AMPK in rat L6 cells assessed as increase of [3H]dGlc uptake at 50 uM after 5 hrs relative to control; type: cell-based; method in brief: as §3
L6 [6] = test: Activation of AMPKalpha in rat L6 cells assessed as phosphorylation at Thr172 at 100 uM after 60 mins by Western blot analysis; type: cell-based; method in brief: as §1
[7] = Lipophilicity, log P of the compound; type: physicochemical; details: octanol/water
L6 [8] = test: Activation of AMPKalpha in rat L6 cells assessed as phosphorylation at Thr172 at 150 uM after 40 mins to 5 hrs by Western blot analysis; type: cell-based; method in brief: as §1
[9] = target: 5'-AMP-activated protein kinase catalytic subunit alpha-2 (Rattus norvegicus) (UniProt Q09137); test: Activation of AMPK in rat L6 cells assessed as increase of [3H]dGlc uptake at 150 uM after 5 hrs relative to control; type: cell-based; method in brief: as §3
[10] = target: 5'-AMP-activated protein kinase catalytic subunit alpha-2 (Rattus norvegicus) (UniProt Q09137); test: Activation of AMPK in rat L6 cells assessed as increase of [3H]dGlc uptake at 100 uM after 5 hrs in absence of insulin; type: cell-based; method in brief: as §3
L6 [11] = test: Activation of AMPKalpha in rat L6 cells assessed as phosphorylation at Thr172 at 100 uM after 24 hrs by Western blot analysis; type: cell-based; method in brief: as §1
[12] = target: 5'-AMP-activated protein kinase catalytic subunit alpha-2 (Rattus norvegicus) (UniProt Q09137); test: Activation of AMPK in rat L6 cells assessed as increase of [3H]dGlc uptake at 100 uM after 24 hrs; type: cell-based; method in brief: as §3
[13] = target: 5'-AMP-activated protein kinase catalytic subunit alpha-2 (Rattus norvegicus, UniProt Q09137); test: as §2; type: cell-based; method in brief: as §3
[14] = target: 5'-AMP-activated protein kinase catalytic subunit alpha-2 (Homo sapiens) (UniProt P54646); test: Activation of human recombinant AMPK at 20 uM after 30 mins relative to control
Method in brief: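 Recombinant human full-length AMPK assayed with a commercial luminescent kit. Compound at 20 μM or DMSO vehicle (1% v/v) added to the reaction mix for 30 min at ambient temperature. Activity read by luminometer against a calibration curve; basal activity with DMSO set as 100%.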

[15] = target: 5'-AMP-activated protein kinase catalytic subunit alpha-2 (Rattus norvegicus) (UniProt Q09137); test: Activation of AMPK in rat L6 cells assessed as increase of [3H]dGlc uptake at 5 uM after 5 hrs relative to control; type: cell-based; method in brief: as §3
L6 [16] = test: Activation of AMPKalpha in rat L6 cells assessed as phosphorylation at Thr172 at 100 uM after 40 mins by Western blot analysis; type: cell-based; method in brief: as §1
L6 [17] = test: Effect on ATP/AMP ratio in rat L6 cells at >100 uM; type: ADME, cell-based
[18] = target: 5'-AMP-activated protein kinase catalytic subunit alpha-2 (Rattus norvegicus) (UniProt Q09137); test: Activation of AMPK in rat L6 cells assessed as increase of [3H]dGlc uptake at 100 uM after 10 to 40 hrs; type: cell-based; method in brief: as §3
[19] = target: 5'-AMP-activated protein kinase catalytic subunit alpha-2 (Rattus norvegicus) (UniProt Q09137); test: Activation of AMPK in rat L6 cells assessed as phosphorylation at Thr172 at > 0.5 mmol/L after 5 hrs by Western blot analysis; type: cell-based
[20] = target: 5'-AMP-activated protein kinase catalytic subunit alpha-2 (Rattus norvegicus) (UniProt Q09137); test: Activation of AMPK in rat L6 cells assessed as increase of [3H]dGlc uptake at > 0.5 mmol/L after 5 hrs; type: cell-based

5'-AMP-activated protein kinase catalytic subunit alpha-2, sequence (Q09137 whole entry): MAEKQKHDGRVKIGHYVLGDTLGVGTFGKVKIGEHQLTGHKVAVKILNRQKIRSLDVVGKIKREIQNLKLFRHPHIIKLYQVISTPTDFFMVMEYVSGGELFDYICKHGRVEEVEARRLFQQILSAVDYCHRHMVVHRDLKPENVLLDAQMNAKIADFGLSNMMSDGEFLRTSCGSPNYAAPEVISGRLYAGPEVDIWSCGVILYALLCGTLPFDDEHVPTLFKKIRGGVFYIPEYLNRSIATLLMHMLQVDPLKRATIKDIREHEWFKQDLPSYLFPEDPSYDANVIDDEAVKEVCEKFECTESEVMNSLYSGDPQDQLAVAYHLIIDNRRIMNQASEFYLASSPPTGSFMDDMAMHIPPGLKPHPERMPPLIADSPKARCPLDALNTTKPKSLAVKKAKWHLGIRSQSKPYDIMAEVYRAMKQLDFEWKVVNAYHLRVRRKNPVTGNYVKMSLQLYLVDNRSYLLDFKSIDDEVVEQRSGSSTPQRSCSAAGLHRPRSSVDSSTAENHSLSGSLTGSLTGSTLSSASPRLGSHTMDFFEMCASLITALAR
5'-AMP-activated protein kinase catalytic subunit alpha-2 (Rattus norvegicus), sequence (Q09137 whole entry): as above
5'-AMP-activated protein kinase catalytic subunit alpha-2 (Homo sapiens), sequence (P54646 whole entry, looked up): as the sequence (Q09137 whole entry) above, with V114M, Q150H, I241V, T348S, M355S, V502F, S505T, N509S, A528V, A549T counted along it

Activity [2]: Dose-dependent effect
Activity [3]: tde
SMILES: CCCNC(=O)CSc1nc2ccc(OCC)cc2s1
Activity (L6 [1]): Active

SMILES: O=[N+]([O-])c1ccc(O)c([N+](=O)[O-])c1 [2,4-DINITROPHENOL]
Activity (L6 [4]): 0.42 mmol/mg

fold change (FC) [5]: 1.8
SMILES: CCOc1ccc2nc(SCCC(=O)O)sc2c1
Activity (L6 [6]): Active

logP [7]: 1.96
SMILES: Oc1ccc2nc(S)sc2c1

Activity [9]: 189%
SMILES: CCOc1ccc2nc(SSc3nc4ccc(OCC)cc4s3)sc2c1
Activity (L6 [8]): Active

logP [7]: 3.17
Activity [10]: Active
Activity [12]: Active
EC50 [13]: 76.1 µM
SMILES: CCOc1ccc2nc(S)sc2c1
Activity (L6 [11]): Active

fold change (FC) [14]: 2.04
Activity [2]: Dose-dependent effect
Activity [3]: tde
fold change (FC) [15]: 1.4
SMILES: Cc1cc(-c2ccc(/C=C3/S/C(=N\c4ccc(Cl)c(C(=O)O)c4)NC3=O)o2)c([N+](=O)[O-])cc1C

Activity [18]: inactive
EC50 [13]: 61.5 µM
SMILES: CCC1SC(N)=NC1=O (centres undefined)
Activity (L6 [1]): inactive
Activity (L6 [16]): Active
Activity (L6 [17]): Toxic

Activity [10]: Active
Activity [12]: Active
EC50 [13]: 72.9 µM
SMILES: Oc1nc2ccc(Br)cc2s1
Activity (L6 [11]): Active

Activity [19]: Active
Activity [20]: Active
SMILES: NC1=NC(=O)/C(=C\C=C\c2ccc([N+](=O)[O-])o2)S1
